Screens (PubChem BioAssay)
An excerpt weighted towards active compounds, which were near 2.6% of everything screened.
PvdQ inh: P. aeruginosa PvdQ acylase inhibition. purified PvdQ acylase, fluorescence plate reader. inhibition, % at 10 µM. 340,000 tested, 0.063% active. AID 488965; in the data active = inhibition above about 30%, passing the limit was not always enough; inconclusive = no clear call, values can overlap the other calls;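 also: 0% = vehicle neutral wells and 100% = reference inhibitor wells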
SR-BI DiI inh: mouse SR-BI HDL lipid transfer inhibition | Q61009 | ldlA[mSR-BI] CHO cells, DiI-HDL uptake fluorescence, 3 h | inhibition, % at 12.5 µM | 320,000 tested, 0.96% active | AID 488896;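 active = mean replicate inhibition of at least 70% and a set share of replicates each scoring 70 or more; inconclusive = meets just one of the two criteria; inactive = fails both criteria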;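 also: 0% = median of neutral control wells and 100% = median of positive control wells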
Target sequence (Q61009 whole entry, looked up): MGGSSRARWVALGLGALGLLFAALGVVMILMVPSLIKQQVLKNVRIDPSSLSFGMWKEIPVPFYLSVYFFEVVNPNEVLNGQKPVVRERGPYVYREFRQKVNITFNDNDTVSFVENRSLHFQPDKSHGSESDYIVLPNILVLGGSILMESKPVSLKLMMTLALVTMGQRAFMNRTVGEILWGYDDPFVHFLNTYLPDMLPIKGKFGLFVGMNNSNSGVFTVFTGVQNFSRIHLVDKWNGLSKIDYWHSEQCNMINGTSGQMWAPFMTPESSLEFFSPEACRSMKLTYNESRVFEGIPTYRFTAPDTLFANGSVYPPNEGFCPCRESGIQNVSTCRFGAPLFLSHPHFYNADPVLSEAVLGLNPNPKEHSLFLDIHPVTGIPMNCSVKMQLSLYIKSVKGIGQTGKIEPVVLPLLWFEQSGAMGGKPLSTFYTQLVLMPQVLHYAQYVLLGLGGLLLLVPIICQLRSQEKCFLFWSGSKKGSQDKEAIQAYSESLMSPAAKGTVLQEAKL
dFosB activator: enhances mouse delta FosB homodimer DNA binding; P13346; purified delta FosB, TAMRA-CDK5 oligo fluorescence polarization; percent of positive-control signal above neutral wells; activation, % at 25 µM; 340,000 tested, 0.99% active;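 active = mean activation above about 17%, with every replicate also reaching it, limit read from the data, passing the limit was not always enough; inconclusive = only one of the two conditions met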
rRNA inh HTS: inhibits bacterial ribosomal RNA function over humanized ribosomes | E. coli WT GFP vs humanized-ribosome RFP mutants, fluorescence, 24 h; active compounds read low; DMSO median 0, no signal -100 | GFP signal change (wild-type ribosome), % (no concentration beside the values) | 350,000 tested, 1.6% active | AID 720706;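 active = significant combined selectivity score with lowered wild-type GFP, culture density cut under 30%, mutant RFP and density less affected; inactive = any of these conditions unmet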
SR-BI DiI-HDL act: activators of SR-BI mediated HDL lipid uptake | CHO ldlA[mSR-BI] cells, DiI-HDL uptake fluorescence, 3 h; 100 = double the neutral-control signal | activation, % at 12.5 µM | 320,000 tested, 0.096% active | AID 504775;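 active = mean replicate activation of at least 60% and every replicate at or above 60%; inconclusive = mean or all-replicate condition met, but not both; inactive = mean below 60% and not all replicates reaching 60%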;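 also: 0% = median plate neutral-control signal and 100% = twice that signal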
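Material – SR-BI-overexpressing, LDLR-lacking CHO cells · Medium – BSA-supplemented, HEPES-buffered Ham's F12, pH 7.4 · Doses – single concentration · Times – compound with DiI-HDL co-incubation, 3 h at 37 °C · Measured by – bottom-read fluorescence, 550/595 nm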
Xi reactivation: activators of X-chromosome reactivation in mouse fibroblasts; XiGFP mouse fibroblasts, % GFP-positive cells imaging, 3 d; cells co-treated with 5-aza-dC sensitizer; scaled so ellipticine positive control = 100%; 360,000 tested, 0.055% active; activation, % at 7.58 µM; AID 743238;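 active = mean normalized replicate activation at least 10% and every replicate at or above 10%; inconclusive = only one of the two criteria met; inactive = mean below 10% and not all replicates reach 10%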;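 also: 0% = median of on-plate neutral control wells and 100% = ellipticine 6 µM median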
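Assay system – SV40-immortalized XiGFP fibroblast cells, line 68-5-11 · Buffer or medium – DMEM supplemented with 5-aza-dC as sensitizing agent · Dosing – one concentration, pinned · Benchmarks – positive control ellipticine, 6 µM final · Times – 3 days compound exposure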
* = called active by the depositor.

O=C(COc1ccccc1/C=C\c1[nH]c(=O)[nH]c(=O)c1[N+](=O)[O-])Nc1ccccc1 was read as PvdQ inh 6, SR-BI DiI inh 0, dFosB activator -8, rRNA inh HTS -31*, SR-BI DiI-HDL act 0 and Xi reactivation 0.
CCN(C[C@H]1N[C@@](C)(C(=O)OC)[C@H]2C(=O)N(Cc3ccccc3)C(=O)[C@@H]12)S(=O)(=O)c1ccc(C)cc1 was read as PvdQ inh -3, SR-BI DiI inh -18, dFosB activator -8, rRNA inh HTS -21*, SR-BI DiI-HDL act 18 and Xi reactivation 0.
`O=C(Cc1ccccc1)Nc1ccc(N2CCCC2)cc1` gave PvdQ inh -14, SR-BI DiI inh 34, dFosB activator 68* and SR-BI DiI-HDL act -34.
For CCN(CC)C(=O)CNC(=O)c1nn(-c2ccc(OC)c(Cl)c2)c(=O)c2ccccc12 the results were PvdQ inh -11, SR-BI DiI inh -14, dFosB activator -25, rRNA inh HTS 2, SR-BI DiI-HDL act 14 and Xi reactivation 0.
For c1ccc(-c2cn(-c3ccccc3)c3ncnc(N4CCCCC4)c23)cc1 the results were PvdQ inh -16, SR-BI DiI inh 17, dFosB activator -6, rRNA inh HTS 4, SR-BI DiI-HDL act -17 and Xi reactivation 0.
For CCN(CC)c1ccc(/C=N/NC(=O)c2ccoc2C)c(O)c1 the results were PvdQ inh 6, SR-BI DiI inh 100*, dFosB activator -11, rRNA inh HTS -34*, SR-BI DiI-HDL act -100 and Xi reactivation 0.
Screening COc1ccc(CCN2C(=O)c3ccccc3C2c2nnnn2-c2c(C)cccc2C)cc1OC (stereo unspecified) returned rRNA inh HTS -14 and Xi reactivation 0.
For O=C(Nc1ccc(F)cc1)C1CCCN(S(=O)(=O)c2ccc3[nH]c(=O)ccc3c2)C1 (stereo unspecified) the results were PvdQ inh -9, SR-BI DiI inh -16, dFosB activator 18*, rRNA inh HTS 13, SR-BI DiI-HDL act 16 and Xi reactivation 0.
`O=C1C(=O)N(CNc2ccccn2)c2ccccc21` gave PvdQ inh 2, SR-BI DiI inh -30, dFosB activator -5 and SR-BI DiI-HDL act 30.
COc1ccc(OC)c(/C=N\NC(=O)c2c(C)nc3cc(C)ccn23)c1 was read as PvdQ inh -13, dFosB activator -9, rRNA inh HTS 9 and Xi reactivation 0.
Screening O=C(CSc1nnc(-c2ccccc2O)n1Cc1ccccc1)NNC(=O)c1ccccc1O returned PvdQ inh 7, SR-BI DiI inh 88*, dFosB activator -11, SR-BI DiI-HDL act -88 and Xi reactivation 1.
`NS(=O)(=O)c1ccc(NC(=O)c2ccc(Cl)c(S(=O)(=O)NCc3ccco3)c2)cc1` gave PvdQ inh -5, SR-BI DiI inh 37, dFosB activator -10, rRNA inh HTS 7, SR-BI DiI-HDL act -37 and Xi reactivation 0.
OC(CNc1ccccc1)COc1ccc(OCC(O)CNc2ccccc2)cc1 (stereo unspecified) was read as PvdQ inh -8, SR-BI DiI inh 74*, dFosB activator 0 and SR-BI DiI-HDL act -74.
`Cc1ccc(S(=O)(=O)c2nc(Nc3ccccc3C#N)sc2Cl)cc1` gave PvdQ inh -13, SR-BI DiI inh 18, dFosB activator -5, rRNA inh HTS 10, SR-BI DiI-HDL act -18 and Xi reactivation 0.
For O=C(NC1CC1)C1CCN(C2CCN(C(=O)/C=C/c3cccs3)CC2)CC1 the results were PvdQ inh -13, dFosB activator -3, rRNA inh HTS 12 and Xi reactivation 0.
Screening CCOc1cc(/C=N/NC(=O)c2ccccc2OCc2ccc(F)cc2)ccc1O returned PvdQ inh 9, SR-BI DiI inh 44, dFosB activator -9, rRNA inh HTS -21*, SR-BI DiI-HDL act -44 and Xi reactivation 0.
CCOC(=O)CSc1nc(NCc2ccco2)c2ccccc2n1 was read as PvdQ inh -4, SR-BI DiI inh 2, dFosB activator -8 and SR-BI DiI-HDL act -2.
